pIC50: −log10 of the molar value.
Columns and labels:
L1210 [1] = experiment: Inhibition of L1210 lymphoid leukemia cells 72 hr after administration (length of preincubation=0 hr); assay type: functional, cell-based; conditions: Mus musculus
Outline: (§1)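 L1210 cells (2×10^4/well) exposed continuously to serially diluted compound in Fischer's medium with 10% horse serum for up to 72 h. Viable cells were counted by Trypan blue exclusion at 24, 48 and 72 h. IC50 is the concentration giving 50% growth inhibition, estimated from response curves of three separate experiments.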

L1210 [2] = experiment: Inhibition of L1210 lymphoid leukemia cells 24 hr after administration (length of preincubation=0 hr); assay type: functional, cell-based; conditions: Mus musculus; outline: as §1
L1210 [3] = experiment: Inhibition of L1210 lymphoid leukemia cells 48 hr after administration (length of preincubation=0 hr); assay type: functional, cell-based; conditions: Mus musculus; outline: as §1
[4] = Half life in human plasma; assay type: ADME
Outline: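 Compound ([…]) incubated in 1 mL fresh human plasma at 37 °C against a buffer reference; hydrolysis followed by change in absorption at 325 nm (ϵ 1.55). Initial concentration about 2 × 10^-4 M; apparent first-order kinetics, with the pseudo-first-order rate constant given by k = 0.693/t1/2.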

SMILES	pIC50 (L1210 [1])	pIC50 (L1210 [2])	pIC50 (L1210 [3])	half-life [4] [h]
Nc1ccn([C@@H]2O[C@H](CO)[C@@H](O)[C@@H]2O)c(=O)n1 [CYTARABINE]	8.00	7.00	8.00	
CC(C)C[C@H](NC(=O)[C@H](N)C(C)C)C(=O)N[C@@H](CCCCN)C(=O)N(C)c1ccn([C@@H]2O[C@H](CO)[C@@H](O)[C@@H]2O)c(=O)n1.N=C(N)c1ccc(CS(=O)(=O)F)cc1	8.00	6.00	8.30	5.5
